SENP1 FRET inh – SENP1 (human) catalytic domain inhibition | recombinant SENP1 catalytic domain, CyPet-SUMO1-YPet FRET cleavage | inhibition, % at 10 µM | 360,000 tested, 0.21% active;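 active = inhibition at least 30% at 10 µM, raw YFP signal under a set limit, fluorescence ratio 0.5 to 1.5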;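 also: 0% = enzyme with DMSO and 100% = no enzyme wells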
Target sequence (Q9P0U3 419-644 limits assumed): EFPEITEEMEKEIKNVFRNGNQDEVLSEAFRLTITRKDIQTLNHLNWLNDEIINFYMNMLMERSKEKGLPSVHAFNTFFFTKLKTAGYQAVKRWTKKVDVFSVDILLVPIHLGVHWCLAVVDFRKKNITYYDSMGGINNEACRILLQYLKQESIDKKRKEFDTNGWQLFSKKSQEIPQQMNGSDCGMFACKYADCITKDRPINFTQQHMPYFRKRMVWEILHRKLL
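System: Recombinant human SENP1 catalytic domain, His6-tagged | Incubation: Enzyme reaction for 50 min at room temperature, dark | Medium: Tris pH 8 with BME, BSA, NP40 and catalase | Also added: 25 nM SUMO1 FRET substrate | Compound: 10 µM single point, 0.5% DMSO | Measured by: FRET fluorescence in CFP and YFP emission channels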
SENP8 block-1 – blocks the human protease SENP8 | Q96LD8 | 330,000 tested, 1.2% active | purified SENP8, Z-RLRGG-aminoluciferin cleavage, luminescence | AID 2540 | inhibition, % at 10 µM; in the data active = inhibition above about 50%
Target sequence (Q96LD8 whole entry, looked up): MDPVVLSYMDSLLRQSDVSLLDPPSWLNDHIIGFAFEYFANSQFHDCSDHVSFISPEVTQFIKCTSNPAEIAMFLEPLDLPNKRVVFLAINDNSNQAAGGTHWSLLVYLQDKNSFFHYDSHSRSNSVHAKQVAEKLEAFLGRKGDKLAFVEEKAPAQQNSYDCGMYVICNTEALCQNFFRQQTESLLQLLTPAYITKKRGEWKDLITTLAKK
SENP8 block-2 – inhibitors of human SENP8 protease. Q96LD8. recombinant SENP8, Nedd8 substrate fluorescence. inhibition, % at 20 µM. 360,000 tested, 0.64% active; in the data active = inhibition mostly above about 40%, no sharp cut-off; inactive = mostly below about 27%
SENP6 block – blocks the human protease SENP6; Q9GZR1; Recombinant SENP6 catalytic domain, aminoluciferin luminescence; inhibition, % at 10 µM; 330,000 tested, 1.8% active; AID 2599;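 active = inhibition above about 50% at the single tested dose, limit read from the data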;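 also: plate controls were DMSO wells with enzyme for no effect and DMSO wells lacking enzyme for full effect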
SENP7 block – inhibitors of human SENP7 protease | inhibition, % at 5 µM | 330,000 tested, 1.5% active | recombinant SENP7, Z-RLRGG-aminoluciferin luminescence, 40 min | Q9BQF6 | AID 434973;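 active = inhibition above about 50% at the single test dose, limit read from the data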;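 also: plate controls were DMSO with enzyme for no effect and no enzyme buffer wells for full effect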
SENP8 confirm – human SENP8 inhibition, confirmed | shares compounds with SENP7 block | Recombinant SENP8, Z-RLRGG-aminoluciferin luminescence, 60 min | inhibition, % at 12.5 µM | AID 488912 | 6,200 tested, 40% active;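 active = mean inhibition across replicates above about 50%, limit read from the data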
SENP6 confirm – human SENP6 inhibition, confirmed. shares compounds with SENP7 block. recombinant SENP6, Z-RLRGG-aminoluciferin luminescence. inhibition, % at 12.5 µM. 6,200 tested, 58% active
SENP7 conf – confirmation of human SENP7 protease inhibitors. shares compounds with SENP7 block. recombinant SENP7, Z-RLRGG-aminoluciferin luminescence, 40 min. inhibition, % at 12.5 µM. 6,200 tested, 69% active
Casp3 SENP sel – selectivity test for SENP inhibitors: human caspase-3 inhibition; AID 488918; 6,200 tested, 60% active; purified caspase-3, Z-DEVD-aminoluciferin luminescence, 60 min; inhibition, % at 12.5 µM; shares compounds with SENP7 block;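 active = mean inhibition above about 50%, limit read from the data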;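 also: plate controls were enzyme with DMSO for no effect and wells without caspase-3 for full effect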
Target sequence (P42574 28-227 limits assumed): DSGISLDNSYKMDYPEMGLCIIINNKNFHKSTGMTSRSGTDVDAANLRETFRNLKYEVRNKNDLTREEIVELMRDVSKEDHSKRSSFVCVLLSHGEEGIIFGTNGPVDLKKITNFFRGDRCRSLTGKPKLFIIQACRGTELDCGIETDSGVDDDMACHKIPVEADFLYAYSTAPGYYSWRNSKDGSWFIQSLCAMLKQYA
Luc interf – counter-screen for SENP inhibitors: luminescence interference; shares compounds with SENP7 block; Pre-incubated SENP8/Z-RLRGG-aminoluciferin, luciferase luminescence interference; inhibition, % at 12.5 µM; 6,200 tested, 39% active; AID 488919;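 active = mean inhibition above about 50% when retested at one dose, limit read from the data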;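 also: plate controls were DMSO wells with completed reaction for no effect and substrate without enzyme for full effect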
The depositor's hits bear a star; i = inactive; . = no result shown. Sampled rows, rich in hits. Any-hit rate of the full collection: about 2.5%.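 The calls were made as follows, unless noted: active = mean inhibition above about 50% in the one-dose retest (limit read from the data); inactive = the rest.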

SMILES	SENP1 FRET inh	SENP8 block-1	SENP8 block-2	SENP6 block	SENP7 block	SENP8 confirm	SENP6 confirm	SENP7 conf	Casp3 SENP sel	Luc interf
Cc1nc(C)c(C(=O)Nc2ncc([N+](=O)[O-])s2)o1	-31.7	95.0*	22.1	98.0*	89.3*	97.5*	98.0*	101.6*	97.7*	96.5*
Cc1ccnc(NC(=O)Nc2ccc(F)cc2)c1	0.0	29.8	19.9	70.6*	41.6	16.9	30.9	41.9	21.8	3.4
CCCNC(=O)C[C@@H]1C[C@H]2c3cc(NC(=O)c4ccc5c(c4)OCO5)ccc3O[C@H]2[C@@H](CO)O1	-1.1	.	-0.7	.	.	.	.	.	.	.
O=C(c1ccccc1)c1cc2ccc(O)cc2oc1=O	-28.1	95.8*	-150.9	95.3*	98.4*	97.6*	98.8*	102.3*	97.9*	95.5*
CCCCCC(=O)Nc1ccc2oc(-c3cncc(Br)c3)nc2c1	-1.2	-2.3	-284.0	-14.2	100.9*	3.1	0.7	-1.1	9.5	0.4
Cn1c(SCc2ccccc2F)nc2cccnc21	2.9	25.3	10.4	60.4*	47.9	53.5*	50.7*	80.9*	63.5*	57.4*
CC(C)CCC(C(=O)O)C(C)CC(=O)Nc1ccn(-c2ccccc2)n1 (stereo not given)	0.5	-2.1	31.8	-2.0	-4.1	.	.	.	.	.
Cc1cccc(C)c1NC(=O)C(c1ccnc2ccccc12)N1CCN(C)CC1 (stereo not given)	1.8	.	-20.3	.	.	.	.	.	.	.
CCSc1ccc(-c2ccc(C)cc2)nn1	1.3	.	19.6	.	.	.	.	.	.	.
CSc1ccccc1C(=O)Nc1ccc(C)c(C)c1	1.9	38.6	-2.1	64.6*	67.7*	53.7*	51.6*	84.5*	74.3*	69.8*
CC1(C(=O)N2CCN(C(=O)c3ccco3)CC2)CC1(Br)Br (stereo not given)	1.7	-0.9	0.4	-9.1	-7.3	.	.	.	.	.
C=CCn1c(N)c(C(=O)NCC2CCCO2)c2nc3ccccc3nc21 (stereo not given)	-22.0	90.0*	-273.7	91.4*	22.7	9.5	21.2	15.3	4.9	5.4
Cc1ccc(N2C(=O)CC(n3nc(C)cc3C)C2=O)cc1 (stereo not given)	1.3	1.0	13.0	-14.2	-4.1	.	.	.	.	.
COc1cccc(NC(=O)c2cc3ccccc3o/c2=N\O)c1	0.9	96.4*	17.5	98.5*	99.8*	97.9*	98.8*	101.3*	96.0*	97.3*
O=C(CCC1CCCC1)c1c(O)c2ccccc2oc1=O	0.0	46.4	4.4	70.5*	4.0	67.6*	67.8*	85.1*	70.5*	39.0
CC1CCCC(NC(=O)COC(=O)c2ccc([N+](=O)[O-])s2)C1C (stereo not given)	1.1	63.0*	34.1	64.5*	32.0	9.4	51.1*	4.0	-1.6	-10.9
CSc1ccc(S(=O)(=O)NCC(=O)OCC(=O)N2CCCC2=O)cc1[N+](=O)[O-]	-0.8	-4.6	14.8	-10.5	1.0	.	.	.	.	.
CCOC(=O)c1cnc(-c2ccccc2)nc1N(C)C	-1.1	4.6	9.6	18.5	3.1	.	.	.	.	.
Cc1ccc(CN2C(=O)c3ccccc3C2c2nnnn2-c2c(C)cccc2C)cc1 (stereo not given)	0.3	.	17.9	.	.	.	.	.	.	.
O=C1c2[nH]c3ccccc3c2CC1N1C(=O)c2ccccc2C1=O (stereo not given)	0.4	.	24.7	.	.	.	.	.	.	.
CCC(CO)Oc1cc(NCc2ccccc2)c2ncn(C(C)C)c2c1 (stereo not given)	-30.4	-1.2	13.1	-0.4	11.3	.	.	.	.	.
CN(C)/C=C1\C(=O)N(c2ccc([N+](=O)[O-])cc2)N=C1c1ccccc1	5.4	94.8*	62.1*	97.6*	96.7*	98.0*	98.8*	103.0*	95.3*	97.2*
O=C(Nc1ccccc1)Nc1ccccc1Br	3.0	73.2*	24.4	58.8*	81.0*	5.8	82.1*	95.5*	77.7*	45.0
Cn1c(C(=O)O)cc2cc(Oc3ccccc3)ccc21	-1.0	63.9*	-24.7	80.2*	12.8	7.0	66.3*	82.4*	70.8*	71.7*
CCOc1ccc(-n2nc3cc(C)c(N)cc3n2)cc1	-67.9	45.7	i	73.3*	13.2	40.3	74.3*	94.1*	37.5	5.9
SMILES	SENP1 FRET inh	SENP8 block-1	SENP8 block-2	SENP6 block	SENP7 block	SENP8 confirm	SENP6 confirm	SENP7 conf	Casp3 SENP sel	Luc interf
COn1c(-c2ccc(Cl)cc2)nc2ccc(Cl)cc21	0.7	-10.9	6.1	-2.1	0.6	.	.	.	.	.
CCCCOc1ccc(C(=O)N2CCCCCC2)cc1	1.8	-6.6	20.1	18.1	-8.1	.	.	.	.	.
CCOC(=O)/C(=N\Nc1ncnc2ccccc12)c1ccc(C)cc1	-0.3	61.6*	29.5	60.8*	25.3	-23.9	56.1*	77.6*	5.9	20.2
O=C(NN1C(=O)/C(=C/c2ccc(O)c(O)c2)SC1=S)c1ccccc1	31.6	-11.8	31.8	-16.3	4.9	.	.	.	.	.
COc1ccccc1-c1nc(-c2ccc(Br)o2)no1	0.7	78.0*	0.1	83.0*	77.8*	5.2	59.3*	55.2*	41.9	64.8*
NC(=S)n1[nH]c(-c2ccc([N+](=O)[O-])cc2)c(N=Nc2cccc([N+](=O)[O-])c2)c1=O	7.3	.	37.6	.	.	.	.	.	.	.
Cc1noc(C)c1COc1ccccc1C(=O)NC(C)c1ccc(F)cc1 (stereo not given)	1.4	.	-1.0	.	.	.	.	.	.	.
Cc1sc2nc(-c3ccco3)oc(=O)c2c1C	-23.5	-39.1	-89.8	-17.1	4.6	.	.	.	.	.
COc1ccc(-c2noc(Cc3cccs3)n2)cc1	-0.4	29.6	18.9	50.2*	12.7	38.0	38.7	69.3*	27.8	28.3
CCOC(=O)c1cccc(NC(=O)c2ccc3c(c2)OCO3)c1	0.3	24.3	14.2	59.8*	44.6	51.0*	46.9	74.4*	54.1*	37.8
CCOc1ccc(OCCSc2nc(C)cc(=O)[nH]2)cc1	2.4	70.4*	3.2	66.0*	50.6*	26.3	72.4*	61.1*	78.6*	3.4
CCOC(=O)C1CCN(C(=O)Nc2ccc(OC(F)(F)F)cc2)CC1	0.2	-1.7	12.3	-21.6	-6.8	.	.	.	.	.
COc1cc(SC)ccc1C(=O)Nc1ccc(Cl)cn1	2.6	87.0*	-7.2	14.1	96.2*	-1.2	-0.4	2.2	0.0	-3.4
Fc1ccc(N/N=C/C=C/c2ccccc2)c(F)c1	-58.4	-12.7	-378.4	37.4	4.1	.	.	.	.	.
COc1ccc2nc(NC(=O)c3cc(C)oc3C)sc2c1	-4.1	89.9*	-83.1	88.4*	101.2*	-19.5	93.5*	102.3*	95.5*	63.2*
